The source made the active and inactive calls. The calls are words filed in the database; no cut-off is given here.

What is called IC50 is the midpoint of a concentration-inhibition curve.

Sequence of Human immunodeficiency virus type 1 integrase (Q7ZJM1 whole entry): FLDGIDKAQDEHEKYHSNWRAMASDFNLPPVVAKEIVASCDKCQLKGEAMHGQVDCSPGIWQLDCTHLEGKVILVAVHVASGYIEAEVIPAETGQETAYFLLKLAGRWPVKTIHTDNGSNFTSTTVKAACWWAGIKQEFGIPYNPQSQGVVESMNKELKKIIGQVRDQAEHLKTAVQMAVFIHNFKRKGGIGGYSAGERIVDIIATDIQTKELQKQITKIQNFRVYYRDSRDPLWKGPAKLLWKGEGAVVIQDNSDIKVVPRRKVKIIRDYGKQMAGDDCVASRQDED

The target in the first test is Human immunodeficiency virus type 1 integrase (Human immunodeficiency virus 1) (UniProt Q7ZJM1). In words: Ratio of D-d-5^ CpA3^ IC50 to compound IC50 for recombinant HIV1 integrase 3^-end processing and strand transfer activity.
Sequence of Human immunodeficiency virus type 1 integrase (Human immunodeficiency virus 1) (Q7ZJM1 as listed by the source): as the sequence (Q7ZJM1 whole entry) above
Regarding `NCCCCNP(=O)(O[C@H]1C[C@H](n2ccc(N)nc2=O)O[C@@H]1CO)O[C@H]1C[C@H](n2cnc3c(N)ncnc32)O[C@@H]1CO` (stereo not given in full), the Ratio IC50 amounted to 3. Regarding `N=C(N)NCCCCNP(=O)(O[C@H]1C[C@H](n2ccc(N)nc2=O)O[C@@H]1CO)O[C@H]1C[C@H](n2cnc3c(N)ncnc32)O[C@@H]1CO` (stereo not given in full), the Ratio IC50 was 3. On the same count and under the same terms, in the case of `N=C(N)NCCCCNP(=O)(OC[C@H]1O[C@@H](n2ccc(N)nc2=O)C[C@@H]1O)OC[C@H]1O[C@@H](n2cnc3c(N)ncnc32)C[C@@H]1O` (stereo not given in full) it was 3; in that of `NCCCCNP(=O)(OC[C@H]1O[C@@H](n2ccc(N)nc2=O)C[C@@H]1O)OC[C@H]1O[C@@H](n2cnc3c(N)ncnc32)C[C@@H]1O` (stereo not given in full), 3; in that of `Nc1ccn([C@H]2C[C@H](OP(=O)(S)O[C@H]3C[C@H](n4cnc5c(N)ncnc54)O[C@@H]3CO)[C@@H](CO)O2)c(=O)n1` (stereo not given in full), 3.

For another test the target is unchanged. In words: Inhibition of recombinant HIV1 integrase 3^-end processing and strand transfer activity at 300 uM to 300 nM after 1 hr by PAGE analysis. In outline:
(§1)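 Recombinant HIV-1 integrase (100 nM) with 12.5 nM 21-mer double-stranded DNA substrate in 10 mM HEPES pH 7.2, 1 mM DTT, 7.5 mM MgCl₂, 1 hr at 37 °C. Compound was titrated from 300 nM upward; an EDTA (10 mM) lane and a no-drug lane were included. 3′-processed and strand-transfer products were resolved on denaturing 18% acrylamide/urea gels.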
Take `Nc1ccn([C@H]2C[C@H](OP(=O)(O)OC[C@H]3O[C@@H](n4cnc5c(N)ncnc54)C[C@@H]3OP(=O)(O)O)[C@@H](COP(=O)(O)OCCCCCCNC(=O)c3ccc4c(c3)C(=O)c3cc(C(=O)NCCCCCCO)ccc3C4=O)O2)c(=O)n1` (stereo in doubt; 29) [listing 1 of 2 here]: the result was Active. Same read-out and setting: in the case of `Nc1ccn([C@H]2C[C@H](OP(=O)(O)OC[C@H]3O[C@@H](n4cnc5c(N)ncnc54)C[C@@H]3OP(=O)(O)O)[C@@H](COP(=O)(O)OCCCCCCNCc3ccc4c5cccc6cccc(c7cccc3c74)c65)O2)c(=O)n1` it was “Active”; in that of `COc1ccc2nc3cc(Cl)ccc3c(NCCCCCCOP(=O)(O)OC[C@H]3O[C@@H](n4ccc(N)nc4=O)C[C@@H]3OP(=O)(O)OC[C@H]3O[C@@H](n4cnc5c(N)ncnc54)C[C@@H]3OP(=O)(O)O)c2c1`, “Active”.

The target of a further test is Human immunodeficiency virus type 1 integrase (Human immunodeficiency virus 1, UniProt Q7ZJM1). In words: Inhibition of recombinant HIV1 integrase 3^-end processing and strand transfer activity after 1 hr. The procedure, abridged:
as §1
For `NCCNc1ccn([C@H]2C[C@H](OP(=O)(O)OC[C@H]3O[C@@H](n4cnc5c(N)ncnc54)C[C@@H]3O)[C@@H](CO)O2)c(=O)n1`, the IC50 was more than 1000 µM. As to `N=C(N)NCCCCCNc1ccn([C@H]2C[C@H](OP(=O)(O)OC[C@H]3O[C@@H](n4cnc5c(N)ncnc54)C[C@@H]3O)[C@@H](CO)O2)c(=O)n1`, the IC50 was more than 340 µM.

In the case of `COc1ccc2nc3cc(Cl)ccc3c(NCCCCCCSP(=O)(O)O[C@H]3C[C@H](n4cnc5c(N)ncnc54)O[C@@H]3COP(=O)(O)O[C@H]3C[C@H](n4ccc(N)nc4=O)O[C@@H]3COP(=O)(O)O)c2c1`, the IC50 was more than 100 µM. On the same count and under the same terms, the result for `Nc1ccn([C@H]2C[C@H](OP(=O)(O)OC[C@H]3O[C@@H](n4cnc5c(N)ncnc54)C[C@@H]3O)[C@@H](CO)O2)c(=O)n1` reads 340 µM; that for `Nc1ccn([C@H]2C[C@H](OP(=O)(O)OC[C@H]3O[C@@H](n4cnc5c(N)ncnc54)C[C@@H]3OP(=O)(O)O)[C@@H](COP(=O)(O)OCCCCCCNC(=O)c3ccc4c(c3)C(=O)c3cc(C(=O)NCCCCCCO)ccc3C4=O)O2)c(=O)n1` (stereo in doubt; 28), 21 µM; that for `Nc1ccn([C@H]2C[C@H](OP(=O)(O)OC[C@H]3O[C@@H](n4cnc5c(N)ncnc54)C[C@@H]3OP(=O)(O)O)[C@@H](COP(=O)(O)O[C@H]3C[C@H](OCCCc4ccc5c6cccc7cccc(c8cccc4c85)c76)O[C@@H]3CO)O2)c(=O)n1`, 30 µM. Regarding `Nc1ccn([C@H]2C[C@H](OP(=O)(O)OC[C@H]3O[C@@H](n4cnc5c(N)ncnc54)C[C@@H]3OP(=O)(O)O)[C@@H](COP(=O)(O)SCCCCCC(=O)Nc3ccc(N)c4c3C(=O)c3ccccc3C4=O)O2)c(=O)n1`, the IC50 stood at 13.4 µM. On the same count and under the same terms, in the case of `COc1ccc2nc3cc(Cl)ccc3c(NCCC[N+](C)(C)CCCSP(=O)(O)OC[C@H]3O[C@@H](n4ccc(N)nc4=O)C[C@@H]3OP(=O)([O-])OC[C@H]3O[C@@H](n4cnc5c(N)ncnc54)C[C@@H]3OP(=O)(O)O)c2c1` it was more than 100 µM; in that of `Nc1ccn([C@H]2C[C@H](OP(=O)(S)OC[C@H]3O[C@@H](n4cnc5c(N)ncnc54)C[C@@H]3O)[C@@H](CO)O2)c(=O)n1` (stereo not given in full), not below 340 µM; in that of `NCCCCCNc1ccn([C@H]2C[C@H](OP(=O)(O)OC[C@H]3O[C@@H](n4cnc5c(N)ncnc54)C[C@@H]3O)[C@@H](CO)O2)c(=O)n1`, more than 340 µM. On the same count and under the same terms, the result for `Nc1ccn([C@H]2C[C@H](OP(=O)(O)O[C@H]3C[C@H](n4cnc5c(N)ncnc54)O[C@@H]3CO)[C@@H](CO)O2)c(=O)n1` reads not below 340 µM; that for `NCCCCNP(=O)(O[C@H]1C[C@H](n2ccc(N)nc2=O)O[C@@H]1CO)O[C@H]1C[C@H](n2cnc3c(N)ncnc32)O[C@@H]1CO` (stereo not given in full), 100 µM. The same measure, in the same setting: in the case of `Nc1ccn([C@H]2C[C@H](OP(=O)(O)OC[C@H]3O[C@@H](n4cnc5c(N)ncnc54)C[C@@H]3OP(=O)(O)O)[C@@H](COP(=O)(O)OCCCCCCNC(=O)c3ccc4c(c3)C(=O)c3cc(C(=O)NCCCCCCO)ccc3C4=O)O2)c(=O)n1` (stereo in doubt; 29) [listing 2 of 2 here] it was 65.5 µM; in that of `N=C(N)NCCCCNP(=O)(O[C@H]1C[C@H](n2ccc(N)nc2=O)O[C@@H]1CO)O[C@H]1C[C@H](n2cnc3c(N)ncnc32)O[C@@H]1CO` (stereo not given in full), 100 µM; in that of `N=C(N)NCCCCNP(=O)(OC[C@H]1O[C@@H](n2ccc(N)nc2=O)C[C@@H]1O)OC[C@H]1O[C@@H](n2cnc3c(N)ncnc32)C[C@@H]1O` (stereo not given in full), 100 µM. For the compound `N=C(N)NCCCCCCNc1ccn([C@H]2C[C@H](OP(=O)(O)OC[C@H]3O[C@@H](n4cnc5c(N)ncnc54)C[C@@H]3O)[C@@H](CO)O2)c(=O)n1`, the IC50 is more than 340 µM. As for `NCCCCNP(=O)(OC[C@H]1O[C@@H](n2cnc3c(N)ncnc32)C[C@@H]1O)O[C@H]1C[C@H](n2ccc(N)nc2=O)O[C@@H]1CO` (stereo not given in full), the IC50 was not below 340 µM. On to `Nc1ccn([C@@H]2C[C@@H](OP(=O)(O)OC[C@@H]3O[C@H](n4cnc5c(N)ncnc54)C[C@H]3O)[C@H](CO)O2)c(=O)n1` (single isomer, unassigned), for which the IC50 is not below 340 µM. Turning to `Nc1ccn([C@H]2C[C@H](OP(=O)(O)OC[C@H]3O[C@@H](n4cnc5c(N)ncnc54)C[C@@H]3OP(=O)(O)O)[C@@H](COP(=O)(O)OCCCCCCNCc3ccc4c5cccc6cccc(c7cccc3c74)c65)O2)c(=O)n1`, the IC50 came out at 1.8 µM. For `Nc1ccn([C@@H]2C[C@@H](O)[C@H](COP(=O)(O)O[C@@H]3C[C@@H](n4cnc5c(N)ncnc54)O[C@H]3CO)O2)c(=O)n1`, the IC50 is not below 340 µM. For the compound `NCCCCCCNP(=O)(O)O[C@H]1C[C@H](n2cnc3c(N)ncnc32)O[C@@H]1COP(=O)(O)O[C@H]1C[C@H](n2ccc(N)nc2=O)O[C@@H]1COP(=O)(O)O`, the IC50 is more than 100 µM. Same read-out and setting: the result for `Nc1ccn([C@H]2C[C@H](OP(=O)(O)OC[C@H]3O[C@@H](n4cnc5c(N)ncnc54)C[C@@H]3OP(=O)(O)NCCCO)[C@@H](COP(=O)(O)O)O2)c(=O)n1` reads more than 100 µM; that for `NCCCCNc1ccn([C@H]2C[C@H](OP(=O)(O)OC[C@H]3O[C@@H](n4cnc5c(N)ncnc54)C[C@@H]3O)[C@@H](CO)O2)c(=O)n1`, more than 1000 µM. The same measure, in the same setting: in the case of `N=C(N)NCCCCNP(=O)(OC[C@H]1O[C@@H](n2cnc3c(N)ncnc32)C[C@@H]1O)O[C@H]1C[C@H](n2ccc(N)nc2=O)O[C@@H]1CO` (stereo not given in full) it was not below 340 µM.

On to `NCCCCNP(=O)(OC[C@H]1O[C@@H](n2ccc(N)nc2=O)C[C@@H]1O)OC[C@H]1O[C@@H](n2cnc3c(N)ncnc32)C[C@@H]1O` (stereo not given in full), for which the IC50 worked out at 102 µM.

On to `COc1ccc2nc3cc(Cl)ccc3c(NCCCCCCOP(=O)(O)OC[C@H]3O[C@@H](n4ccc(N)nc4=O)C[C@@H]3OP(=O)(O)OC[C@H]3O[C@@H](n4cnc5c(N)ncnc54)C[C@@H]3OP(=O)(O)O)c2c1`, for which the IC50 is 13.2 µM.

For `Nc1ccn([C@H]2C[C@H](O)[C@@H](COP(=O)(O)OC[C@H]3O[C@@H](n4cnc5c(N)ncnc54)C[C@@H]3O)O2)c(=O)n1`, the IC50 is not below 340 µM. Same read-out and setting: in the case of `COc1ccc2nc3cc(Cl)ccc3c(NCCCCSP(=O)(O)O[C@H]3C[C@H](n4cnc5c(N)ncnc54)O[C@@H]3COP(=O)(O)O[C@H]3C[C@H](n4ccc(N)nc4=O)O[C@@H]3COP(=O)(O)O)c2c1` it was more than 100 µM; in that of `Nc1ccn([C@H]2C[C@H](O)[C@@H](COP(=O)(S)OC[C@H]3O[C@@H](n4cnc5c(N)ncnc54)C[C@@H]3O)O2)c(=O)n1` (stereo not given in full), not below 340 µM. On the same count and under the same terms, in the case of `COc1ccc2nc3cc(Cl)ccc3c(NCCC[N+](C)(C)CCCSP(=O)(O)O[C@H]3C[C@H](n4cnc5c(N)ncnc54)O[C@@H]3COP(=O)([O-])O[C@H]3C[C@H](n4ccc(N)nc4=O)O[C@@H]3COP(=O)(O)O)c2c1` it was more than 100 µM; in that of `NCCCCCCNc1ccn([C@H]2C[C@H](OP(=O)(O)OC[C@H]3O[C@@H](n4cnc5c(N)ncnc54)C[C@@H]3O)[C@@H](CO)O2)c(=O)n1`, more than 340 µM; in that of `Nc1ccn([C@H]2C[C@H](OP(=O)(O)OC[C@H]3O[C@@H](n4cnc5c(N)ncnc54)C[C@@H]3OP(=O)(O)O)[C@@H](COP(=O)(O)SCCCCCC(=O)Nc3cccc4c3C(=O)c3ccccc3C4=O)O2)c(=O)n1`, 13.9 µM. In the case of `NCCCNc1ccn([C@H]2C[C@H](OP(=O)(O)OC[C@H]3O[C@@H](n4cnc5c(N)ncnc54)C[C@@H]3O)[C@@H](CO)O2)c(=O)n1`, the concentration for half-maximal inhibition (IC50) is more than 1000 µM. For the compound `N=C(N)NCCCCNc1ccn([C@H]2C[C@H](OP(=O)(O)OC[C@H]3O[C@@H](n4cnc5c(N)ncnc54)C[C@@H]3O)[C@@H](CO)O2)c(=O)n1`, the IC50 is more than 340 µM. Same read-out and setting: in the case of `NCCN(CCN)CCCSP(=O)(O)OC[C@H]1O[C@@H](n2ccc(N)nc2=O)C[C@@H]1OP(=O)(O)OC[C@H]1O[C@@H](n2cnc3c(N)ncnc32)C[C@@H]1OP(=O)(O)O` it was 786 µM; in that of `Nc1ccn([C@H]2C[C@H](OP(=O)(O)OC[C@H]3O[C@@H](n4cnc5c(N)ncnc54)C[C@@H]3OP(=O)(O)NCCCCCCCCCCCCO)[C@@H](COP(=O)(O)O)O2)c(=O)n1`, more than 100 µM; in that of `Nc1ccn([C@H]2C[C@H](OP(=O)(S)O[C@H]3C[C@H](n4cnc5c(N)ncnc54)O[C@@H]3CO)[C@@H](CO)O2)c(=O)n1` (stereo not given in full), 110 µM.

The values above are taken from ChEMBL document CHEMBL1156247, “Synthesis and anti-HIV-1 integrase activity of modified dinucleotides” (Eur J Med Chem, 2009).
